Activity calls are given as the source filed them. The calls are words filed in the database; no cut-off is given here.
Assays:
[1] = target: Cyclin-dependent kinase 2/cyclin E1 (Homo sapiens, UniProt P24941); assay: Inhibition of CDK2/Cyclin E (unknown origin) expressed in sf9 cells using histone H1 as substrate in presence of [gamma33P]-ATP; type: cell-based
[2] = target: Cyclin-dependent kinase 5 (Homo sapiens, UniProt Q00535); assay: Inhibition of CDK5 (unknown origin) using histone H1 as substrate in presence of [gamma33P]-ATP
K562 = assay: Cytotoxicity against human K562 cells assessed as reduction in cell viability after 72 hrs by calcein AM staining based fluorescence assay; type: functional; conditions: K562, 72 h
Outline: (§1)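 Cells were grown in DMEM with 10% FBS, penicillin and streptomycin at 37 °C in 5% CO2. Three doses were tested in triplicate for 72 h.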

MCF7 [3] = assay: Cytotoxicity against human MCF7 cells assessed as reduction in cell viability after 72 hrs by calcein AM staining based fluorescence assay; type: functional; conditions: for IC50: MCF7, 72 h; outline: as §1
[4] = Cytotoxicity against human G361 cells assessed as reduction in cell viability after 72 hrs by calcein AM staining based fluorescence assay; type: functional; conditions: G-361, 72 h; outline: as §1
[5] = (§2) Cytotoxicity against human HCT116 cells assessed as reduction in cell viability after 72 hrs by calcein AM staining based fluorescence assay; type: functional; conditions: HCT-116, 72 h
Outline: (§3)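 Cells were grown in DMEM with 10% FBS, penicillin and streptomycin at 37 °C in 5% CO2. Three doses were tested in triplicate for 72 h. Live cells were read by Calcein AM fluorescence at 485/538 nm.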

HCT-116 = assay: as §2; type: functional; outline: as §3
MCF7 [6] = assay: Cell cycle arrest in BrdU pulse-labelled human MCF7 cells assessed as accumulation at subG1 phase at 8 to […] after 24 hrs by propidium iodide staining based flow cytometry; type: functional
MCF7 [7] = assay: Cell cycle arrest in BrdU pulse-labelled human MCF7 cells assessed as accumulation at late S phase at 8 to […] after 24 hrs by propidium iodide staining based flow cytometry; type: functional
MCF7 [8] = assay: Cell cycle arrest in BrdU pulse-labelled human MCF7 cells assessed as accumulation at late G2/M phase at 8 to […] after 24 hrs by propidium iodide staining based flow cytometry; type: functional
MCF7 [9] = assay: Cell cycle arrest in BrdU pulse-labelled human MCF7 cells assessed as decrease in cells at S phase at 8 to […] after 24 hrs by propidium iodide staining based flow cytometry; type: functional
MCF7 [10] = assay: Cell cycle arrest in BrdU pulse-labelled human MCF7 cells assessed as accumulation at subG1 phase at 2500 to 20000 nM after 24 hrs by propidium iodide staining based flow cytometry; type: functional
MCF7 [11] = assay: Cell cycle arrest in BrdU pulse-labelled human MCF7 cells assessed as accumulation at late S phase at 2500 to 20000 nM after 24 hrs by propidium iodide staining based flow cytometry; type: functional
MCF7 [12] = assay: Cell cycle arrest in BrdU pulse-labelled human MCF7 cells assessed as accumulation at late G2/M phase at 2500 to 20000 nM after 24 hrs by propidium iodide staining based flow cytometry; type: functional
MCF7 [13] = assay: Cell cycle arrest in BrdU pulse-labelled human MCF7 cells assessed as decrease in cell at S phase at 2500 to 20000 nM after 24 hrs by propidium iodide staining based flow cytometry; type: functional
MCF7 [14] = assay: Cell cycle arrest in BrdU pulse-labelled human MCF7 cells assessed as accumulation at subG1 phase at 500 to 5000 nM after 24 hrs by propidium iodide staining based flow cytometry; type: functional
MCF7 [15] = assay: Cell cycle arrest in BrdU pulse-labelled human MCF7 cells assessed as decrease in cells at S phase at 500 to 5000 nM after 24 hrs by propidium iodide staining based flow cytometry; type: functional
MCF7 [16] = assay: Cell cycle arrest in BrdU pulse-labelled human MCF7 cells assessed as accumulation at late G2/M phase at 500 to 5000 nM after 24 hrs by propidium iodide staining based flow cytometry; type: functional
MCF7 [17] = assay: Cell cycle arrest in BrdU pulse-labelled human MCF7 cells assessed as accumulation at late S phase at 500 to 5000 nM after 24 hrs by propidium iodide staining based flow cytometry; type: functional
G-361 [18] = assay: Induction of apoptosis in human G361 cells assessed as caspase3 activation using Ac-DEVD-AMC as substrate at IC50 preincubated for 24 hrs followed by substrate addition measured after 3 hrs by fluorescence assay; type: functional, cell-based
G-361 [19] = assay: Induction of apoptosis in human G361 cells assessed as caspase3 activation using Ac-DEVD-AMC as substrate at 5 times IC50 preincubated for 24 hrs followed by substrate addition measured after 3 hrs by fluorescence assay; type: functional, cell-based
G-361 [20] = assay: Induction of apoptosis in human G361 cells assessed as caspase7 activation using Ac-DEVD-AMC as substrate at IC50 preincubated for 24 hrs followed by substrate addition measured after 3 hrs by fluorescence assay; type: functional, cell-based
G-361 [21] = assay: Induction of apoptosis in human G361 cells assessed as caspase7 activation using Ac-DEVD-AMC as substrate at 5 times IC50 preincubated for 24 hrs followed by substrate addition measured after 3 hrs by fluorescence assay; type: functional, cell-based
[22] = target: Cyclin-dependent kinase 2 (Homo sapiens) (UniProt P24941); assay: Inhibition of CDK2 in human G361 cells assessed as reduction in phosphorylation of RNA polymerase 2 at C-terminus at 0.075 to 0.75 uM incubated for 24 hrs by immunoblotting analysis; type: cell-based; conditions: G-361
Outline: (§4)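 Treated G361 cells were lysed in Laemmli buffer, run on SDS-PAGE and blotted to nitrocellulose. Blots were probed overnight with antibodies to RNA polymerase II phosphorylated at S5 and S2, and to total RNA polymerase II (ARNA-3). Peroxidase secondaries were then applied and signal was detected by ECL with a CCD camera.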

[23] = target: Cyclin-dependent kinase 2 (Homo sapiens) (UniProt P24941); assay: Inhibition of CDK2 in human G361 cells assessed as reduction in phosphorylation of RNA polymerase 2 at C-terminus at 0.75 uM incubated for 0.5 to 24 hrs by immunoblotting analysis; type: cell-based; conditions: G-361; outline: as §4
[24] = target: Cyclin-dependent kinase 2 (Homo sapiens) (UniProt P24941); assay: Inhibition of CDK2 in human G361 cells assessed as reduction in phosphorylation of RNA polymerase 2 at C-terminus at 2.4 to 24 uM incubated for 24 hrs by immunoblotting analysis; type: cell-based; conditions: G-361; outline: as §4
[25] = target: Cyclin-dependent kinase 2 (Homo sapiens) (UniProt P24941); assay: Inhibition of CDK2 in human G361 cells assessed as reduction in phosphorylation of RNA polymerase 2 at C-terminus at 1.5 to 15 uM incubated for 24 hrs by immunoblotting analysis; type: cell-based; conditions: G-361; outline: as §4
[26] = target: Cyclin-dependent kinase 2 (Homo sapiens) (UniProt P24941); assay: Inhibition of CDK2 in human G361 cells assessed as reduction in phosphorylation of RNA polymerase 2 at C-terminus at 15 uM incubated for 0.5 to 24 hrs by immunoblotting analysis; type: cell-based; conditions: G-361; outline: as §4
MCF7 [27] = assay: Cell cycle arrest in BrdU pulse-labelled human MCF7 cells assessed as accumulation at late G2/M phase at 8 to 250 nM after 24 hrs by propidium iodide staining based flow cytometry; type: functional
MCF7 [28] = assay: Cell cycle arrest in BrdU pulse-labelled human MCF7 cells assessed as decrease in cells at S phase at 8 to 250 nM after 24 hrs by propidium iodide staining based flow cytometry; type: functional
MCF7 [29] = assay: Cell cycle arrest in BrdU pulse-labelled human MCF7 cells assessed as accumulation at subG1 phase at 8 to 250 nM after 24 hrs by propidium iodide staining based flow cytometry; type: functional
MCF7 [30] = assay: Cell cycle arrest in BrdU pulse-labelled human MCF7 cells assessed as accumulation at late S phase at 8 to 250 nM after 24 hrs by propidium iodide staining based flow cytometry; type: functional
[31] = target: Cyclin-dependent kinase 2 (Homo sapiens) (UniProt P24941); assay: Inhibition of CDK2 in human G361 cells assessed as reduction in phosphorylation of RNA polymerase 2 at C-terminus at 1 uM incubated for 0.5 to 24 hrs by immunoblotting analysis; type: cell-based; conditions: G-361; outline: as §4

Cyclin-dependent kinase 5, sequence (Q00535 whole entry): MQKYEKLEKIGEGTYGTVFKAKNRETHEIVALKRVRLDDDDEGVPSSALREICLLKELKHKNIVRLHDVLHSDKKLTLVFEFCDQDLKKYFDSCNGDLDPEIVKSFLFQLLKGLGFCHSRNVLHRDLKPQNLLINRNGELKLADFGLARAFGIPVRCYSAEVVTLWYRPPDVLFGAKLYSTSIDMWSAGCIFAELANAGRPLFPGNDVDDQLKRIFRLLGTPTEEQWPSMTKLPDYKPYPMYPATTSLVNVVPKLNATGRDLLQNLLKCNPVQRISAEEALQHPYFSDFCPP

Compound | IC50 [1] [nM] | IC50 [2] [nM] | IC50 (K562) [nM] | IC50 (MCF7 [3]) [nM] | IC50 [4] [nM] | IC50 [5] [nM] | further results
CC(C)c1n[nH]c2c(NCc3ccc(-c4ccccn4)cc3)nc(N3CCCCC3CCO)nc12 (configuration not stated) | 24 | 37 | 165 | 133 | 204 | 142 | –
CCC(CO)Nc1nc(NCc2ccc(-c3ccccn3)cc2)c2[nH]nc(C(C)C)c2n1 (configuration not stated) | 54 | – | – | 53 | 67 | 110 | Activity (MCF7 [3]): Dose-dependent effect; Activity (HCT-116): Dose-dependent effect; Activity (MCF7 [6]): Active; Activity (MCF7 [7]): Active; Activity (MCF7 [8]): Active; Activity (MCF7 [9]): Active
COc1ccc(CNc2nc(NCc3ccc(-c4ccccn4)cc3)c3[nH]nc(C(C)C)c3n2)cc1 | 1480 | – | 3950 | 5300 | 7490 | 17400 | Activity (MCF7 [3]): Dose-dependent effect; Activity (HCT-116): Dose-dependent effect; Activity (MCF7 [10]): Active; Activity (MCF7 [11]): Active; Activity (MCF7 [12]): Active; Activity (MCF7 [13]): Active
CC(C)c1n[nH]c2c(NCc3ccc(-c4ccccn4)cc3)ncnc12 | 197 | – | – | – | 875 | 1240 | Activity (MCF7 [3]): Dose-dependent effect; Activity (HCT-116): Dose-dependent effect; Activity (MCF7 [14]): Active; Activity (MCF7 [15]): Active; Activity (MCF7 [16]): Active; Activity (MCF7 [17]): Active
CC(C)c1n[nH]c2c(NCc3ccc(-c4ccccn4)cc3)nc(NCCN)nc12 | 18 | 8 | 63 | 62 | 230 | 227 | –
CC(C)c1n[nH]c2c(NCc3ccc(-c4ccccn4)cc3)nc(N3CCN(CCO)CC3)nc12 | 132 | – | 145 | 195 | 181 | 350 | –
CC(C)c1n[nH]c2c(NCc3ccc(-c4ccccn4)cc3)nc(NCc3ccc(-c4ccccn4)cc3)nc12 | 1450 | 3600 | 2540 | 2380 | 3610 | 7320 | –
CC(C)c1n[nH]c2c(NCc3ccc(-c4ccccn4)cc3)nc(NCC(C)(C)O)nc12 | 9 | – | 29 | 24 | 48 | 85 | Activity (G-361 [18]): Active; Activity (G-361 [19]): Active; Activity (G-361 [20]): Active; Activity (G-361 [21]): Active; inhibition [22]: Active; inhibition [23]: Active
CC(C)c1n[nH]c2c(NCc3ccc(-c4ccccn4)cc3)nc(N3CCNCC3)nc12 | 50 | – | 17 | 21 | 64 | 88 | –
CC[C@H](CO)Nc1nc(NCc2ccc(-c3ccccn3)cc2)c2ncn(C(C)C)c2n1 | – | – | 175 | 160 | 503 | 350 | –
CC(C)c1n[nH]c2c(NCc3ccc(-c4ccccn4)cc3)nc(NCC(O)CO)nc12 (configuration not stated) | 12 | 21 | 47 | 59 | 72 | 87 | –
CC[C@H](CO)Nc1nc(NCc2ccccc2)c2[nH]nc(C(C)C)c2n1 | – | – | – | – | – | – | inhibition [24]: Active
CC(C)c1n[nH]c2c(NCc3ccc(-c4ccccn4)cc3)nc(N[C@@H]3CCCC[C@H]3N)nc12 (relative stereo) | 46 | 44 | 175 | 295 | 477 | 427 | –
CC(C)c1n[nH]c2c(NCc3ccc(-c4ccccn4)cc3)nc(NCCO)nc12 | 31 | 49 | 38 | 51 | 39 | 27 | –
CC(C)c1n[nH]c2c(NCc3ccc(-c4ccccn4)cc3)nc(N[C@H]3CC[C@H](N)CC3)nc12 | 96 | – | 593 | 474 | 745 | 720 | Activity (G-361 [18]): Active; Activity (G-361 [19]): Active; Activity (G-361 [20]): Active; Activity (G-361 [21]): Active; inhibition [25]: Active; inhibition [26]: Active
CSc1nc(NCc2ccc(-c3ccccn3)cc2)c2[nH]nc(C(C)C)c2n1 | 48 | – | 778 | 819 | 1400 | 2800 | –
CC[C@H](CO)Nc1nc(NCc2ccccc2)c2ncn(C(C)C)c2n1 [SELICICLIB] | – | – | – | 12200 | – | 14400 | –
CC(C)c1n[nH]c2c(NCc3ccc(-c4ccccn4)cc3)nc(S(C)(=O)=O)nc12 | 70 | – | 640 | 460 | 793 | 1140 | –
CC(C)c1n[nH]c2c(NCc3ccc(-c4ccccn4)cc3)nc(NCC(O)CN)nc12 (configuration not stated) | 51 | 17 | 700 | 310 | 1020 | 781 | Activity (MCF7 [27]): Active; Activity (MCF7 [3]): Dose-dependent effect; Activity (HCT-116): Dose-dependent effect; Activity (MCF7 [28]): Active; Activity (MCF7 [29]): Active; Activity (MCF7 [30]): Active
CC(C)c1n[nH]c2c(NCc3ccc(-c4ccccn4)cc3)nc(N3CCSCC3)nc12 | 61 | – | 589 | 530 | 873 | 940 | –
CC(C)c1n[nH]c2c(NCc3ccc(-c4ccccn4)cc3)nc(N3CCOCC3)nc12 | 18 | – | 110 | 163 | 197 | 270 | Activity (G-361 [18]): inactive; Activity (G-361 [19]): Active; Activity (G-361 [20]): inactive; Activity (G-361 [21]): Active; inhibition [31]: Active
CC(C)c1n[nH]c2c(NCc3ccc(-c4ccccn4)cc3)nc(NCCN(C)C)nc12 | 467 | – | 125 | 225 | 640 | 390 | –

Reference: ChEMBL document CHEMBL3774312, “5-Substituted 3-isopropyl-7-[4-(2-pyridyl)benzyl]amino-1(2)H-pyrazolo[4,3-d]pyrimidines with anti-proliferative activity as potent and selective inhibitors of cyclin-dependent kinases” (Eur J Med Chem, 2016)
